The source of these data is ChEMBL document CHEMBL1275584, “Genetically engineered lipopeptide antibiotics related to A54145 and daptomycin with improved properties” (Antimicrob Agents Chemother, 2010).

Experiment [1] deals with Staphylococcus aureus. The experiment in a line: Ratio of MIC for Staphylococcus aureus 42 in presence of 1% bovine pulmonary surfactant to MIC for Staphylococcus aureus 42 in absence of 1% bovine pulmonary surfactant. The format is functional. In outline:
(§1)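 Broth MIC in Mueller-Hinton broth with 50 mg/liter CaCl2, run with or without 1% bovine pulmonary surfactant, following CLSI methods. Colonies came from frozen stocks streaked on sheep-blood tryptic soy agar (37°C, ~24 h). Incubation was at 37°C with rotation at 200 rpm. The ratio is MIC with surfactant divided by MIC without.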

The test system of experiment [2] is Staphylococcus aureus. Nature of the experiment: Antibacterial activity against Staphylococcus aureus 42 in absence of 1% bovine pulmonary surfactant by CLSI method. The settings on record: Staphylococcus aureus, 42, Pulmonary surfactant. The format is functional. The gist of the method:
as §1

Experiment [3] concerns Staphylococcus aureus. Nature of the experiment: Antibacterial activity against Staphylococcus aureus 42 in presence of 1% bovine pulmonary surfactant by CLSI method. The format is functional. The settings on record: Staphylococcus aureus, 42, Pulmonary surfactant. In outline:
as §1

In experiment [4] the test system is Escherichia coli. Nature of the experiment: Antibacterial activity against imp4213 mutant Escherichia coli BAS849 by CLSI method. The format is functional. The gist of the method:
(§2)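 MICs were determined by CLSI broth methods in Mueller-Hinton broth with 50 mg/liter CaCl2, with or without 1% bovine pulmonary surfactant. Inocula came from single colonies streaked from glycerol stocks onto blood agar and grown at 37°C for ~24 h. Cultures were incubated at 37°C with rotation at 200 rpm.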

The test system of experiment [5] is Enterococcus faecalis. Nature of the experiment: Antibacterial activity against daptomycin resistant Enterococcus faecalis 312 by CLSI method. The format is functional. In outline:
as §2

For experiment [6], the system named is Streptococcus pneumoniae. The experiment in a line: Antibacterial activity against daptomycin sensitive Streptococcus pneumoniae 402 by CLSI method. The format is functional. In outline: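 S. pneumoniae MIC in CaCl2-supplemented Mueller-Hinton broth (50 mg/liter) with 5% lysed horse blood, following CLSI methods. Colonies were grown on sheep-blood agar at 37°C under 5% CO2. Assay incubation was at 37°C under 5% CO2 without aeration.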

Experiment [7] deals with Enterococcus faecalis. Nature of the experiment: Antibacterial activity against daptomycin sensitive Enterococcus faecalis 201 by CLSI method. The format is functional. The gist of the method: as §1
The subject of experiment [8] is Enterococcus faecium. Nature of the experiment: Antibacterial activity against daptomycin resistant Enterococcus faecium 384 by CLSI method. The format is functional. The gist of the method:
as §2

Experiment [9] deals with Staphylococcus aureus. The experiment in a line: Antibacterial activity against methicillin resistant Staphylococcus aureus 1616 by CLSI method. The format is functional. The gist of the method:
as §2

Experiment [10] relates to Enterococcus faecium. Nature of the experiment: Antibacterial activity against daptomycin sensitive Enterococcus faecium 14 by CLSI method. The format is functional. The gist of the method:
as §1

Experiment [11] deals with Staphylococcus aureus. Nature of the experiment: Antibacterial activity against daptomycin sensitive and methicillin resistant Staphylococcus aureus MW2 by CLSI method. The format is functional. The gist of the method:
as §2

The subject of experiment [12] is Staphylococcus aureus. Nature of the experiment: Antibacterial activity against daptomycin resistant Staphylococcus aureus 1695 by CLSI method. The format is functional. The gist of the method:
as §2

For experiment [13], the system named is Staphylococcus aureus. Nature of the experiment: Antibacterial activity against daptomycin sensitive and methicillin resistant Staphylococcus aureus 399 by CLSI method. The format is functional. The gist of the method: as §2
In experiment [14] the test system is Staphylococcus aureus. Nature of the experiment: Antibacterial activity against daptomycin sensitive and methicillin susceptible Staphylococcus aureus 42 by CLSI method. The format is functional. In outline: as §2
For experiment [15], the system named is Streptococcus pneumoniae. The experiment in a line: Antibacterial activity against Streptococcus pneumoniae infected in CD1 mouse pneumonia model assessed as lung bacterial load at 25 mg/kg, sc administered at 1 and 4 hrs after bacterial challenge measured 24 hrs post infection (reference value: 2.69x10^8 CFU/ml). The settings on record: route subcutaneous.
For experiment [16], the system named is Streptococcus pneumoniae. Nature of the experiment: Antibacterial activity against Streptococcus pneumoniae infected in CD1 mouse pneumonia model assessed as lung bacterial load at 12.5 mg/kg, sc administered at 1 and 4 hrs after bacterial challenge measured 24 hrs post infection (reference value: 2.69x10^8 CFU/ml). The note with it: route subcutaneous.
Experiment [17] relates to Streptococcus pneumoniae. Nature of the experiment: Antibacterial activity against Streptococcus pneumoniae infected in CD1 mouse pneumonia model assessed as lung bacterial load at 6.25 mg/kg, sc administered at 1 and 4 hrs after bacterial challenge measured 24 hrs post infection (reference value: 2.69x10^8 CFU/ml). The settings on record: route subcutaneous.

Converted amounts (≈) assume the structure as drawn.

The term MIC denotes the least concentration at which growth counts as inhibited.

With `CCCCCCCCCC(=O)N[C@@H](Cc1c[nH]c2ccccc12)C(=O)N[C@H](CC(N)=O)C(=O)N[C@@H](CC(=O)O)C(=O)N[C@@H]1C(=O)NCC(=O)N[C@@H](CCCN)C(=O)N[C@@H](CC(=O)O)C(=O)N[C@H](C)C(=O)N[C@@H](CC(=O)O)C(=O)NCC(=O)N[C@H](CO)C(=O)N[C@@H]([C@H](C)CC(=O)O)C(=O)N[C@@H](CC(=O)c2ccccc2N)C(=O)O[C@@H]1C`, the Ratio in [1] turned out to be 128. Besides, the MIC turned out to be 0.5 µg/mL (≈ 0.309 µM) in experiment [2]; 64 µg/mL in [3]; 128 µg/mL (≈ 79 µM) in [4]; 128 µg/mL (≈ 79 µM) in experiment [5]; 0.25 µg/mL (≈ 0.154 µM) in [6]; 2 µg/mL (≈ 1.23 µM) in experiment [7]. In addition, the MIC in experiment [8] was 32 µg/mL (≈ 19.7 µM); in experiment [9] it was 16 µg/mL (≈ 9.87 µM); in [10], 2 µg/mL (≈ 1.23 µM); in experiment [11], 1 µg/mL (≈ 0.617 µM); in experiment [12], 4 µg/mL (≈ 2.47 µM); in experiment [13] it was 0.5 µg/mL (≈ 0.309 µM). Further, the MIC in [14] was found to be 1 µg/mL (≈ 0.617 µM).
For the compound `CC[C@H](C)[C@@H]1NC(=O)[C@H]([C@H](C)CC(=O)O)NC(=O)[C@@H](CC(N)=O)NC(=O)CNC(=O)[C@@H]([C@H](OC)C(=O)O)NC(=O)[C@@H](CO)NC(=O)[C@H](CC(=O)O)NC(=O)[C@H](C)NC(=O)CN(C)C(=O)[C@@H](NC(=O)[C@@H](NC(=O)[C@@H](CCC(=O)O)NC(=O)[C@H](Cc2c[nH]c3ccccc23)NC(=O)CCCCCCCC(C)C)[C@H](O)C(N)=O)[C@H](C)OC1=O`, the Ratio in experiment [1] came to 16. In addition, the MIC is 1 µg/mL (≈ 0.613 µM) in experiment [2]; 16 µg/mL in [3]; 16 µg/mL (≈ 9.81 µM) in [4]; 128 µg/mL (≈ 78.4 µM) in experiment [5]; 0.25 µg/mL (≈ 0.153 µM) in [6]; 4 µg/mL (≈ 2.45 µM) in experiment [7]. In addition, the MIC was determined as 32 µg/mL (≈ 19.6 µM) in [8]; 8 µg/mL (≈ 4.9 µM) in experiment [9]; 4 µg/mL (≈ 2.45 µM) in [10]; 0.5 µg/mL (≈ 0.306 µM) in experiment [11]; 4 µg/mL (≈ 2.45 µM) in experiment [12]; 1 µg/mL (≈ 0.613 µM) in [13]. The compound also had an MIC in [14] of 1 µg/mL (≈ 0.613 µM).
Turning to `CN[C@H](CC(C)C)C(=O)N[C@H]1C(=O)N[C@@H](CC(N)=O)C(=O)N[C@H]2C(=O)N[C@H]3C(=O)N[C@H](C(=O)N[C@H](C(=O)O)c4cc(O)cc(O)c4-c4cc3ccc4O)[C@H](O)c3ccc(c(Cl)c3)Oc3cc2cc(c3O[C@@H]2O[C@H](CO)[C@@H](O)[C@H](O)[C@H]2O[C@H]2C[C@](C)(N)[C@H](O)[C@H](C)O2)Oc2ccc(cc2Cl)[C@H]1O` [VANCOMYCIN], the figures for the CFU/ml in experiment [15], in [16] and in experiment [17] were 9, 285000 and 1.81e+07, respectively.
